Source: ChEMBL document CHEMBL1806486, “Discovery and evaluation of 3-phenyl-1H-5-pyrazolylamine-based derivatives as potent, selective and efficacious inhibitors of FMS-like tyrosine kinase-3 (FLT3)” (Bioorg Med Chem, 2011)

Assays:
MOLM-13 = experiment: Antiproliferation activity against human MOLM13 cells expressing FLT3 mutation assessed as cell viability after 72 hrs by MTS method; format: functional; settings: MOLM-13, 72 h
Aurora kinase A = molecular target: T1, Aurora kinase A (Homo sapiens, UniProt O14965); experiment: Inhibition of recombinant GST-tagged Aurora A expressed in Sf9 insect cells after 90 mins by Kinase-Glo assay
T1 sequence (O14965 whole entry): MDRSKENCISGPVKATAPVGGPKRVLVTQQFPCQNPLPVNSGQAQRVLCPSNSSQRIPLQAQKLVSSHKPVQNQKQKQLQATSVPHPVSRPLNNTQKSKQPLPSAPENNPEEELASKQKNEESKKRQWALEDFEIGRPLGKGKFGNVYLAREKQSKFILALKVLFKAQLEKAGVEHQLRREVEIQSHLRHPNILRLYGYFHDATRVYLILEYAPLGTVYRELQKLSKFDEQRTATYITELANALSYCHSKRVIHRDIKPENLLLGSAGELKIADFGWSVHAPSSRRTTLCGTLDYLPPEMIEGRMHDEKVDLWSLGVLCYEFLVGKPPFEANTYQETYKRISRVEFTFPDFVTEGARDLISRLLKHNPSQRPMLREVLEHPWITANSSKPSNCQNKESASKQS
In short: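 GST-Aurora A kinase domain (S123–S401, 150 ng) from Sf9 cells. Buffer was 50 mM Tris-HCl pH 7.4 with 10 mM NaCl, 10 mM MgCl2, 0.01% BSA and 1 mM DTT. Kinase-Glo Plus was added for 20 min at 25 °C before the luminescence read.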

[1] = molecular target: T2, Vascular endothelial growth factor receptor 2 (Homo sapiens, UniProt P35968); experiment: Inhibition of recombinant GST-tagged VEGFR2 expressed in Sf9 insect cells at 1 uM after 120 mins by Kinase-Glo assay
T2 sequence (P35968 whole entry, the tested form may be a part): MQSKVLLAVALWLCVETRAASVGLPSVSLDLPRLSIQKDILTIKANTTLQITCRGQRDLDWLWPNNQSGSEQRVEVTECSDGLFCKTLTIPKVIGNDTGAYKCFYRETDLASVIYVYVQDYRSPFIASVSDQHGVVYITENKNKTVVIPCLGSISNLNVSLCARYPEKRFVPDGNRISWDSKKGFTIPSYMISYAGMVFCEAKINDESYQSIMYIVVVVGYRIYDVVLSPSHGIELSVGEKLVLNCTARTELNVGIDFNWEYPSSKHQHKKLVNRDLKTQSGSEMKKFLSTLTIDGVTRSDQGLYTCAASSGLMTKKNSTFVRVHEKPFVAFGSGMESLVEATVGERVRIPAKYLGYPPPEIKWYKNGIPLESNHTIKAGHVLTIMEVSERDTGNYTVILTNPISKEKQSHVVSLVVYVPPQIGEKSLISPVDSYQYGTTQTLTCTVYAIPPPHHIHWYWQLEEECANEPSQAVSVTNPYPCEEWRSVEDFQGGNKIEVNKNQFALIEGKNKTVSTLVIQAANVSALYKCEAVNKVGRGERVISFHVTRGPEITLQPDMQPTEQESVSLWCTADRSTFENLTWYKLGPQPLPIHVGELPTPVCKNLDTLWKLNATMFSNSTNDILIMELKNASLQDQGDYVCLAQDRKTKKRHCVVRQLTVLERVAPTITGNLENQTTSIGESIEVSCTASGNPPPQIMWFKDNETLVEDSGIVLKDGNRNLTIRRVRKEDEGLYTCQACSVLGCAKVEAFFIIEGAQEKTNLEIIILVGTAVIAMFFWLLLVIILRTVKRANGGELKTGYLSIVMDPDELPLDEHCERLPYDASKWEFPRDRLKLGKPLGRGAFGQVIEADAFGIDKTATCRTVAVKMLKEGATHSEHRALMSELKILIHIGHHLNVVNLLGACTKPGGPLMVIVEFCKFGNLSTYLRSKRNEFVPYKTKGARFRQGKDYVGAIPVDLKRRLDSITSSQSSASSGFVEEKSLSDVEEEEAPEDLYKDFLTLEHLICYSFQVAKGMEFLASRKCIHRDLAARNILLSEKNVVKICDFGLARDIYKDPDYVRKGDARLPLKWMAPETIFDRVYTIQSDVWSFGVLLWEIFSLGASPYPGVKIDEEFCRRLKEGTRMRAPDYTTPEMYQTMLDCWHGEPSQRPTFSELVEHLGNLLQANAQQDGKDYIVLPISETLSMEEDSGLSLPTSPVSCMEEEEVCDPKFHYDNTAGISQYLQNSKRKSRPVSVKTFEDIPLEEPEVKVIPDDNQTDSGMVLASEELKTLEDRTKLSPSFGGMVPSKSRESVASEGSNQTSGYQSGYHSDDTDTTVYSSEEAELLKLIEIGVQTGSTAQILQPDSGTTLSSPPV

[2] = molecular target: T3, Receptor-type tyrosine-protein kinase FLT3 (Homo sapiens, UniProt P36888); experiment: Inhibition of GST-tagged FLT3 expressing wild type kinase domain expressed in Sf9 insect cells after 4 hrs by Kinase-Glo assay
T3 sequence (P36888 whole entry): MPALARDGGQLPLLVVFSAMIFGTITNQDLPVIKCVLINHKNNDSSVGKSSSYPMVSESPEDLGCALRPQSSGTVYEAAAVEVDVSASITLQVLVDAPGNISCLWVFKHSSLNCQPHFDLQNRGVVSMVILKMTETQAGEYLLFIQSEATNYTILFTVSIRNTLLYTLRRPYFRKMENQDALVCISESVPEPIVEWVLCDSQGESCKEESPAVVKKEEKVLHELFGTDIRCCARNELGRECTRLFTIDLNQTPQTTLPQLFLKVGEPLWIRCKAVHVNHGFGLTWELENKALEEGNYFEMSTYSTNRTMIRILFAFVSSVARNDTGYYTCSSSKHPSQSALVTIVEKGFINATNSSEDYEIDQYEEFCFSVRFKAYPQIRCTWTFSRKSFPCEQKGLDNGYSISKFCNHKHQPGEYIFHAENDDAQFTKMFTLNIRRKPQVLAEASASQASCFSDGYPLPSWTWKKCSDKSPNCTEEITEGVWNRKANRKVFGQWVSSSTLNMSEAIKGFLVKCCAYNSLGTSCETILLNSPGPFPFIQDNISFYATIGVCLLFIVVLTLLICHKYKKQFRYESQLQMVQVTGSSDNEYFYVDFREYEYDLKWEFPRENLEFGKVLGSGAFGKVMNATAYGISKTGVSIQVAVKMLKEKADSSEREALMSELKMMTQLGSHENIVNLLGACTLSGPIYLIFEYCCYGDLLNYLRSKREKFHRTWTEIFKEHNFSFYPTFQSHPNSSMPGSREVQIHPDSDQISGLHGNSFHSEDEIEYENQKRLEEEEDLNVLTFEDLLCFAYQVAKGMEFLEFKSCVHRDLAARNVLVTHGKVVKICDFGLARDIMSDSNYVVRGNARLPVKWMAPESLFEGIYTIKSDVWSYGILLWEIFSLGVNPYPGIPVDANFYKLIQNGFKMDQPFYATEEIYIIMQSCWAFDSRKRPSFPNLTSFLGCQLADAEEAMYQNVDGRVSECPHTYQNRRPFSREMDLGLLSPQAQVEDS

[3] = molecular target: Vascular endothelial growth factor receptor 1 (Homo sapiens, UniProt P17948); experiment: Inhibition of recombinant GST-tagged VEGFR1 expressed in Sf9 insect cells after 120 mins by Kinase-Glo assay
Chain of Vascular endothelial growth factor receptor 1 (P17948 whole entry, the tested form may be a part): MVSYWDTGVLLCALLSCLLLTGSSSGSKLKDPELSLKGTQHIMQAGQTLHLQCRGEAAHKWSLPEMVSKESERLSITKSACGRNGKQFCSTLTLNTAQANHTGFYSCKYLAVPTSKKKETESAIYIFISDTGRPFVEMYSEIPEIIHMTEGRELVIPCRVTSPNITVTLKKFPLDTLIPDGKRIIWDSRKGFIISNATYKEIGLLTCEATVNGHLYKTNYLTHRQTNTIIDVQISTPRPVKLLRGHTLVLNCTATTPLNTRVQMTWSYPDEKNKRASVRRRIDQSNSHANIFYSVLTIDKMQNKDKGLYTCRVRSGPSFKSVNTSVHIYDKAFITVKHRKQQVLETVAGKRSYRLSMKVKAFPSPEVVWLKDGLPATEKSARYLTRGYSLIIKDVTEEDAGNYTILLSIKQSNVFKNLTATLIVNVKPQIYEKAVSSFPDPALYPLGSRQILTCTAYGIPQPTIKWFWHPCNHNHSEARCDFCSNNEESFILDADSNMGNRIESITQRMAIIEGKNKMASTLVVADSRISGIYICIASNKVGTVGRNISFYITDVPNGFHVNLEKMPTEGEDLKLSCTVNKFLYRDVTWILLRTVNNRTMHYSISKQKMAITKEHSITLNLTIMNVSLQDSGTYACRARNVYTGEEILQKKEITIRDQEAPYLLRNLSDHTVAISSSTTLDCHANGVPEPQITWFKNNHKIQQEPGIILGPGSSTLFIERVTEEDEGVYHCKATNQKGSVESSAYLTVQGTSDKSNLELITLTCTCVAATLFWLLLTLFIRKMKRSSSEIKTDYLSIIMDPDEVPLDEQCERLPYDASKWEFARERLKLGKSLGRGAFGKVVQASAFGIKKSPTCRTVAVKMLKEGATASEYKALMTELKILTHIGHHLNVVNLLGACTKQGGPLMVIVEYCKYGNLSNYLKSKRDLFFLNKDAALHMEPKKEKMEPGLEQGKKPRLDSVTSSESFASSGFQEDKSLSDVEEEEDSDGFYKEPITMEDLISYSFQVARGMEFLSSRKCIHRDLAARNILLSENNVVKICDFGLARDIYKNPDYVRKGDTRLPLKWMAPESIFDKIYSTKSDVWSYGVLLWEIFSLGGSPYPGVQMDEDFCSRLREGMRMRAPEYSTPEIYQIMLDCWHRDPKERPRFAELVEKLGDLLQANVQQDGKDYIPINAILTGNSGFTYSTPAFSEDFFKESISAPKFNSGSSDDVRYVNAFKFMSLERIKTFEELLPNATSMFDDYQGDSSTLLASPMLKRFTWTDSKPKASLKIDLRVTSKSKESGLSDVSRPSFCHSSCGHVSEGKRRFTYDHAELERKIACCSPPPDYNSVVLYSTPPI
In short: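 GST-VEGFR1 (R781–I1338) or GST-VEGFR2 (V789–V1356) kinase domain, 50–100 ng, from Sf9 cells. Read-out was Kinase-Glo Plus luminescence.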

[4] = molecular target: T2, Vascular endothelial growth factor receptor 2; experiment: Inhibition of recombinant GST-tagged VEGFR2 expressed in Sf9 insect cells after 120 mins by Kinase-Glo assay; format: cell-based
Mus musculus [5] = experiment: Toxicity in athymic nu/nu nude mouse assessed as lethality at 50 mg/kg, iv for continuous 5 days; format: organism-based; parameters: dose 50 mg/kg, route intravenous; settings: in vivo, 120 h
[6] = AUC (0 to infinity) in Sprague-Dawley rat at 5 mg/kg, iv; format: ADME, organism-based; parameters: time infinity, dose 5 mg/kg, route intravenous; settings: plasma
[7] = Volume of distribution at steady state in Sprague-Dawley rat at 5 mg/kg, iv; format: ADME, organism-based; parameters: dose 5 mg/kg, route intravenous; settings: in vivo, read-out: Vdss
Mus musculus [8] = experiment: Toxicity in normal mouse assessed as reduction of body weight at 50 mg/kg, iv for continuous 5 days; settings: in vivo, 120 h
[9] = Half life in Sprague-Dawley rat at 5 mg/kg, iv; format: ADME, organism-based; parameters: dose 5 mg/kg, route intravenous; settings: in vivo
[10] = Clearance in Sprague-Dawley rat at 5 mg/kg, iv; format: ADME, organism-based; parameters: dose 5 mg/kg, route intravenous; settings: in vivo
[11] = molecular target: Receptor-type tyrosine-protein kinase FLT3 (Homo sapiens) (UniProt P36888); experiment: Inhibition of GST-tagged FLT3 expressing wild type kinase domain expressed in Sf9 insect cells at 1 uM after 4 hrs by Kinase-Glo assay
[12] = molecular target: Aurora kinase A (Homo sapiens) (UniProt O14965); experiment: Inhibition of recombinant GST-tagged Aurora A expressed in Sf9 insect cells at 1 uM after 90 mins by Kinase-Glo assay
[13] = Antiproliferation activity against human RS4:11 cells expressing wild type FLT3 after 72 hrs by MTS method; format: functional; settings: RS4-11, 72 h
MOLT-4 = experiment: Antiproliferation activity against human MOLT4 after 72 hrs by MTS method; format: functional; settings: MOLT-4, 72 h
MV4-11 = experiment: Antiproliferation activity against FLT3/ITD harboring human MV4-11 cells after 72 hrs by MTS method; format: functional; settings: MV4-11, 72 h
K562 = experiment: Antiproliferation activity against human K562 cells expressing wild type BCR/ABL after 72 hrs by MTS method; format: functional; settings: K562, 72 h

| Structure (SMILES) | GI50 (MOLM-13) [µM] | IC50 (Aurora kinase A) [µM] | IC50 [2] [µM] | IC50 [3] [µM] | IC50 [4] [µM] | further results |
| --- | --- | --- | --- | --- | --- | --- |
| Cc1nc(NCCN(C)C)cc(Nc2cc(-c3cccc(NS(=O)(=O)c4ccccc4)c3)n[nH]2)n1 | 0.18 | > 1 | 0.071 | > 1 |  | inhibition [1]: 55% |
| CN1CCN(c2ccc(C(=O)Nc3cc(-c4cccc(NC(=O)c5ccccc5)c4)n[nH]3)cc2)CC1 | 0.21 |  | 0.27 |  |  |  |
| CCCCS(=O)(=O)Nc1cccc(-c2cc(Nc3cc(N4CCN(C)CC4)nc(C)n3)[nH]n2)c1 | 0.16 | > 1 | 0.11 | > 1 | > 1 |  |
| O=C(Nc1cc(-c2cccc(NS(=O)(=O)c3ccccc3)c2)n[nH]1)c1ccc(OCCN2CCCC2)cc1 | 0.025 | 1.17 | 0.007 | 0.27 | 0.2 | Activity (Mus musculus [5]): Toxic; AUC(0-inf) [6]: 3940 ng·h/mL; Vd [7]: 10.7 L/kg; Activity (Mus musculus [8]): Toxic; half-life [9]: 9.9 h; clearance [10]: 22.3 mL/min/kg |
| O=C(Nc1cc(-c2cccc(NS(=O)(=O)c3ccccc3)c2)n[nH]1)c1cccc(C(F)(F)F)c1 |  |  | > 1 |  |  |  |
| O=C(Nc1cc(-c2cccc(NS(=O)(=O)c3ccccc3)c2)n[nH]1)c1ccc(N2CCOCC2)cc1 | 0.1 | 0.39 | 0.029 | > 1 | 0.45 |  |
| O=C(Nc1cc(-c2cccc(NS(=O)(=O)c3ccccc3)c2)n[nH]1)c1cccc(N2CCOCC2)c1 | 0.26 | > 1 | > 1 | > 1 | > 1 |  |
| O=C(Nc1cc(-c2cccc(NS(=O)(=O)c3ccccc3)c2)n[nH]1)c1ccccc1 |  |  |  |  |  | inhibition [11]: 54% |
| O=C(Nc1cc(-c2cccc(NS(=O)(=O)c3ccccc3)c2)n[nH]1)c1ccc(OCCN2CCOCC2)cc1 | 0.072 |  | 0.07 | > 1 | > 1 | inhibition [12]: 50% |
| CN1CCN(c2ccc(C(=O)Nc3cc(-c4cccc(NS(=O)(=O)c5ccc(Cl)cc5)c4)n[nH]3)cc2)CC1 | 0.074 | 4.99 | 0.12 | 0.57 | > 1 |  |
| O=C(O)c1cccc(C(=O)Nc2cc(-c3cccc(NS(=O)(=O)c4ccccc4)c3)n[nH]2)c1 |  |  |  |  |  | inhibition [11]: 56% |
| CN1CCN(c2ccc(C(=O)Nc3cc(-c4cccc(N)c4)n[nH]3)cc2)CC1 | 0.077 |  | 0.014 |  |  |  |
| CCCS(=O)(=O)Nc1cccc(-c2cc(NC(=O)c3ccc(N4CCN(C)CC4)cc3)[nH]n2)c1 | 0.056 | 1.64 | 0.1 | 2.61 | 2.72 |  |
| Cc1nc(Nc2cc(-c3cccc(NS(=O)(=O)c4ccccc4)c3)n[nH]2)cc(N2CCN(CCO)CC2)n1 | 0.024 | 0.17 | 0.05 | > 1 | 0.14 |  |
| CCS(=O)(=O)Nc1cccc(-c2cc(NC(=O)c3ccc(N4CCN(C)CC4)cc3)[nH]n2)c1 | 0.033 | > 1 | 0.36 | > 1 | > 1 |  |
| COc1ccc(S(=O)(=O)Nc2cccc(-c3cc(NC(=O)c4ccc(N5CCN(C)CC5)cc4)[nH]n3)c2)cc1 | 0.05 | > 1 | 0.09 | 0.42 | 0.16 |  |
| Cc1cccc(S(=O)(=O)Nc2cccc(-c3cc(NC(=O)c4ccc(N5CCN(C)CC5)cc4)[nH]n3)c2)c1 | 0.016 | 0.43 | 0.007 | 0.14 | 0.07 | Activity (Mus musculus [5]): Toxic; AUC(0-inf) [6]: 1200 ng·h/mL; Vd [7]: 2.6 L/kg; Activity (Mus musculus [8]): Toxic; half-life [9]: 1.7 h; clearance [10]: 67.4 mL/min/kg |
| Cc1ccc(S(=O)(=O)Nc2cccc(-c3cc(NC(=O)c4ccc(N5CCN(C)CC5)cc4)[nH]n3)c2)cc1 | 0.024 |  | 0.015 | > 1 | > 1 | inhibition [12]: 50% |
| CN1CCN(c2ccc(C(=O)Nc3cc(-c4cccc(NC(=O)Nc5ccccc5)c4)n[nH]3)cc2)CC1 | 0.15 |  | 0.02 |  |  |  |
| O=C(O)c1ccc(C(=O)Nc2cc(-c3cccc(NS(=O)(=O)c4ccccc4)c3)n[nH]2)cc1 |  |  |  |  |  | inhibition [11]: 61% |
| CC(C)S(=O)(=O)Nc1cccc(-c2cc(NC(=O)c3ccc(N4CCN(C)CC4)cc3)[nH]n2)c1 | 0.044 | > 1 | 0.16 | > 1 | > 1 |  |
| CN1CCN(c2ccc(C(=O)Nc3cc(-c4ccc(NS(=O)(=O)c5ccccc5)cc4)n[nH]3)cc2)CC1 | 0.05 |  | 0.59 |  |  |  |
| CN1CCN(c2ccc(C(=O)Nc3cc(-c4cccc(NS(=O)(=O)c5cccc(Cl)c5)c4)n[nH]3)cc2)CC1 | 0.039 | 1.71 | 0.008 | 0.04 | 0.25 |  |
| Cc1cccc(S(=O)(=O)Nc2cccc(-c3cc(Nc4cc(N5CCN(C)CC5)nc(C)n4)[nH]n3)c2)c1 | 0.078 | > 1 | 0.12 | > 1 | > 1 |  |
| CN1CCN(c2cccc(C(=O)Nc3cc(-c4cccc(NS(=O)(=O)c5ccccc5)c4)n[nH]3)c2)CC1 | 0.19 | 0.85 | 0.065 | > 1 | 0.41 |  |
| O=C(Nc1cc(-c2cccc(NS(=O)(=O)c3ccccc3)c2)n[nH]1)c1ccc(C(F)(F)F)cc1 |  |  | > 1 |  |  |  |
| CN1CCN(c2ccc(C(=O)Nc3cc(-c4cccc(NS(=O)(=O)c5ccccc5)c4)n[nH]3)cc2)CC1 | 0.012 | 0.34 | 0.013 | 0.21 | 0.13 | Activity (Mus musculus [5]): Toxic; AUC(0-inf) [6]: 551 ng·h/mL; Vd [7]: 15.5 L/kg; Activity (Mus musculus [8]): Toxic; half-life [9]: 4.5 h; clearance [10]: 102 mL/min/kg |
| CNC(=O)c1cc(Oc2ccc(NC(=O)Nc3ccc(Cl)c(C(F)(F)F)c3)cc2)ccn1 [SORAFENIB] |  |  |  |  |  | GI50 [13]: 9.4 µM; GI50 (MOLT-4): 9 µM; GI50 (MV4-11): 0.03 µM; GI50 (K562): 6.2 µM |
| Cc1nc(NCCN2CCOCC2)cc(Nc2cc(-c3cccc(NS(=O)(=O)c4ccccc4)c3)n[nH]2)n1 | 0.46 | > 1 | 0.06 | > 1000 | > 1 |  |
